One test deals with T1, Dihydrofolate reductase (Bos taurus, UniProt P00376).
T1 sequence (P00376 whole entry): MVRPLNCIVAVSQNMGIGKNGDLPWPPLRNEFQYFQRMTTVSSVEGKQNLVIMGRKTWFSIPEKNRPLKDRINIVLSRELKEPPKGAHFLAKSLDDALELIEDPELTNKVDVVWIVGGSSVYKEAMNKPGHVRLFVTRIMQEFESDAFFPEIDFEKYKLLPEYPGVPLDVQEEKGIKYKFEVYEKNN
The test can be described thus: Inhibition of bovine liver DHFR measured for every 1 min of 10 mins.

The nature of test [1]: Cytotoxicity against human CNS cancer cells at 10 uM after 48 hrs. The class given is functional. Conditions: Cancer cell lines.
Test [2] can be described thus: Cytotoxicity against human colon cancer cells at 10 uM after 48 hrs. The class given is functional. Conditions: Cancer cell lines. In a few lines:
(§1)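 Single-dose primary screen in the NCI 60 human tumour cell line panel, run at the NCI facility. The panel covers nine subpanels: leukaemia, non-small cell lung, colon, CNS, melanoma, ovarian, renal, prostate and breast. Read-out was percent growth of treated cells, shown as a mean graph and reported as percent growth inhibition.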

Test [3] is described as follows: Cytotoxicity against human renal cancer cells at 10 uM after 48 hrs. The class given is functional. To be noted: Cancer cell lines.
Test [4] can be described thus: Cytotoxicity against human melanoma cells at 10 uM after 48 hrs. The class given is functional. To be noted: Melanoma cell. In a few lines: as §1
Test [5] can be described thus: Cytotoxicity against human prostate cancer cells at 10 uM after 48 hrs. Conditions: Cancer cell lines. In kind it is functional.
Test [6] can be described thus: Cytotoxicity against human breast cancer cells at 10 uM after 48 hrs. The class given is functional. Conditions: Cancer cell lines. In a few lines: as §1
Test [7] can be described thus: Cytotoxicity against human leukemia cells at 10 uM after 48 hrs. In kind it is functional. To be noted: Leukemia cell.
Test [8] can be described thus: Cytotoxicity against human non-small cell lung cancer cells at 10 uM after 48 hrs. The class given is functional. To be noted: Cancer cell lines. In a few lines:
as §1

Where [9] appears, read: read-out: LC50 (the source's name).

Consider 5 compounds from ChEMBL document CHEMBL3112482, “Nonclassical antifolates, part 5. Benzodiazepine analogs as a new class of DHFR inhibitors: synthesis, antitumor testing and molecular modeling study” (Eur J Med Chem, 2014).

pIC50: −log10 of the molar value.

Regarding `COc1ccc(/C=C2\CCCC3=C(c4ccc(OC)cc4)Nc4cc(C)c(C)cc4N=C32)cc1`, at Dihydrofolate reductase, the negative logarithm of the IC50 (pIC50) – broadly, −log10 of the IC50, conventionally taken in molar units – was 7.00.
In the case of `O=c1[nH]cc(F)c(=O)[nH]1` [FLUOROURACIL], the TGI in test [1], in test [2], in [3], in [4], in test [5] and in test [6] was more than 100 µM in each case. Also, the concentration for total growth inhibition (TGI) in [7] and in [8] was more than 100 µM throughout. Also, the CC50 in test [1] (setting [9]), in test [2] (setting [9]), in test [3], in test [4] (setting [9]) and in test [8] (setting [9]) was more than 100 µM each time. The GI50 (in general, the concentration at which growth is held to half of that of the control) in [2] is 8.4 µM; in test [3], 45.6 µM; in test [4] it was 70.6 µM; in test [5], 22.7 µM; in test [6] it was 76.4 µM; in test [8], more than 100 µM.
`Cc1cc2c(cc1C)NC(c1ccc(Cl)cc1)=C1CCC/C(=C\c3ccc(Cl)cc3)C1=N2` gave a pIC50 against Dihydrofolate reductase of 4.15.
On the same count and under the same terms, to `Clc1cc2c(cc1Cl)NC(c1ccc(Br)cc1)=C1CCC/C(=C\c3ccc(Br)cc3)C1=N2` belongs 7.00; to `Brc1ccc(/C=C2\CCCC3=C(c4ccc(Br)cc4)Nc4ccccc4N=C32)cc1`, 4.19.
